Among the data in ChEMBL document CHEMBL1121573, “2-(Aminomethyl)phenols, a new class of saluretic agents. 1. Effects of nuclear substitution” (J Med Chem, 1980) are MAP and Diuretic activity values, retold here.

Series [1] concerns Rattus norvegicus. In words: Maximum fall in mean arterial blood pressure was measured in SH rats when compound was administered at 30 mg/kg perorally. The settings on record: route oral. The class given is functional.
The subject of series [2] is Canis familiaris. In words: Oral diuretic activity was evaluated by measuring Na+ excretion in dog at 10 mg/kg after ip administration (0-6 hr). The class given is ADME, organism-based, Canis lupus familiaris, Urine. Set-up: dose 10 mg/kg, route intraperitoneal. Conditions: in vivo. The procedure, abridged:
(§1)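 Spontaneous urine was pooled with bladder urine collected by catheterization at 6 h. Volume was measured and Na+, K+ and Cl− were determined by standard methods. Values are geometric means.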

The test system of series [3] is Canis familiaris. The series is described as follows: Oral diuretic activity was evaluated by measuring K+ excretion in dog at 5 mg/kg after ip administration (0-6 hr). Also noted: dose 5 mg/kg, route intraperitoneal. The class given is ADME, organism-based, Canis lupus familiaris, Urine. Conditions: in vivo. The procedure, abridged: as §1
Series [4] relates to Rattus norvegicus. In words: Oral diuretic activity was evaluated by measuring K+ excretion in Rat at 9 mg/kg […] (0-5 hr). The series is classed as ADME, organism-based, Urine. Set-up: dose 9 mg/kg. The gist of the method:
(§2)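 Female Charles-River rats (150–170 g) were kept overnight on a sugar diet with water ad libitum. Test substance was dissolved in DMF and diluted with water containing Tween 80 to a final 4% DMF vehicle, then given po in 5.0 mL. Rats were housed three per metabolism cage, and 0–5 h urine was assayed for Na⁺, K⁺ and Cl⁻ alongside concurrent placebo groups. Values are mequiv × 100 per cage, geometric means of three cages per dose.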

Series [5] concerns Canis familiaris. The series is described as follows: Oral diuretic activity was evaluated by measuring Cl- excretion in dog at 10 mg/kg after […] (0-6 hr). The class given is ADME, organism-based, Canis lupus familiaris, Urine. Set-up: dose 10 mg/kg, route intraperitoneal. The settings on record: in vivo.
Series [6] concerns Rattus norvegicus. The series is described as follows: Oral diuretic activity was evaluated by measuring Cl- excretion in Rat at 81 mg/kg after po administration (0-5 hr). Conditions: in vivo.
The subject of series [7] is Rattus norvegicus. In words: Oral diuretic activity was evaluated by measuring Cl- excretion in Rat at 9 mg/kg […] (0-5 hr). The class given is ADME, organism-based, Urine. Also noted: dose 9 mg/kg. Conditions: in vivo. The gist of the method: as §2
In series [8] the test system is Rattus norvegicus. The series is described as follows: Evaluated for salidiuretic activity measured as sodium ion excretion in Rat, administered orally at a dose of 50 mg/kg. The series is classed as functional, Urine. Also noted: unit not given beside the values. Conditions: route oral. The procedure, abridged:
(§3)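 Female Charles-River rats (150–170 g), overnight on sugar diet with water ad libitum. Compound dissolved in DMF, diluted with water containing Tween 80 (final 4% DMF), given po in 5.0 mL; concurrent vehicle placebo. Three rats per metabolism cage; 0–5 h urine analysed for Na+, K+, Cl-. Values: mequiv × 100 per cage, geometric means of three cages per dose; scored 0–6 by Na+.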

For series [9], the system named is Canis familiaris. The series is described as follows: Oral diuretic activity was evaluated by measuring Cl- excretion in dog at 5 mg/kg after […] (0-6 hr). The class given is ADME, organism-based, Canis lupus familiaris, Urine. Conditions: in vivo. Set-up: dose 5 mg/kg, route intraperitoneal.
Series [10] relates to Rattus norvegicus. In words: Oral diuretic activity was evaluated by measuring Cl- excretion in Rat at 27 mg/kg […] (0-5 hr). The class given is ADME, organism-based, Urine. Set-up: dose 27 mg/kg. The settings on record: in vivo.
In series [11] the test system is Canis familiaris. In words: Oral diuretic activity was evaluated by measuring K+ excretion in dog at 10 mg/kg after ip administration (0-6 hr). The series is classed as ADME, organism-based, Canis lupus familiaris, Urine. Conditions: in vivo. Also noted: dose 10 mg/kg, route intraperitoneal. The procedure, abridged:
as §1

Series [12] deals with Rattus norvegicus. The series is described as follows: Compound administered orally at a dose of 81 mg/kg was evaluated for salidiuretic activity measured as sodium ion excretion in Rat. The settings on record: in vivo, po. The class given is ADME, organism-based, Urine. Also noted: dose 81 mg/kg, route oral. The gist of the method: as §3
For series [13], the system named is Rattus norvegicus. The series is described as follows: Oral diuretic activity was evaluated by measuring Na+ excretion in Rat at 9 mg/kg after […] (0-5 hr). The series is classed as ADME, organism-based, Urine. Also noted: dose 9 mg/kg. Conditions: in vivo, ip. The procedure, abridged:
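Female Charles-River rats (150–170 g) were kept overnight on a sugar diet with water ad libitum. Compound was dissolved in DMF, then diluted with water containing Tween 80 (3 drops/100 mL) to a final 4% DMF, and given po in 5.0 mL. Rats were housed three per metabolism cage. Urine from 0–5 h was analysed for Na+, K+ and Cl−, with concurrent placebo controls. Values are mequiv × 100 per cage, geometric mean of three cages per dose.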

Series [14] has as its system Rattus norvegicus. In words: Oral diuretic activity was evaluated by measuring K+ excretion in Rat at 81 mg/kg after […] (0-5 hr). The class given is ADME, organism-based, Urine. Set-up: dose 81 mg/kg. The procedure, abridged:
as §2

Series [15] deals with Canis familiaris. In words: Oral diuretic activity was evaluated by measuring Na+ excretion in dog at 1 mg/kg after ip administration (0-6 hr). Conditions: in vivo. The class given is ADME, organism-based, Canis lupus familiaris, Urine. Set-up: dose 1 mg/kg, route intraperitoneal. The gist of the method:
as §1

The nature of series [16]: Evaluated for salidiuretic activity measured as sodium ion excretion in Rat, administered orally at a dose of 16.5 mg/kg. The class given is organism-based. Conditions: Urine. Set-up: dose 16.5 mg/kg. The procedure, abridged:
as §3

Series [17] deals with Canis familiaris. In words: Salidiuretic activity in dog following i.v. dosing at 5 mg/kg. Conditions: route intravenous. Also noted: unit not given beside the values. The class given is functional, Canis lupus familiaris, Urine. The procedure, abridged:
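Conditioned female mongrel dogs, postabsorptive, got a 500 mL oral water load 1 h before pentobarbital anesthesia (30 mg/kg iv). After replicate 15-min control collections, compound was given as an iv stat injection.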

Series [18] relates to Rattus norvegicus. The series is described as follows: Maximum fall in mean arterial blood pressure was measured in SH rats when compound was administered at 3.75 mg/kg perorally. The series is classed as functional. Conditions: route oral.
Series [19] concerns Canis familiaris. In words: Oral diuretic activity was evaluated by measuring Na+ excretion in dog at 5 mg/kg after ip administration (0-6 hr). The series is classed as ADME, organism-based, Canis lupus familiaris, Urine. Also noted: dose 5 mg/kg, route intraperitoneal. Conditions: in vivo. The procedure, abridged:
as §1

The nature of series [20]: Compound administered orally at a dose of 5 mg/kg was evaluated for salidiuretic activity measured as sodium ion excretion in Rat. The series is classed as organism-based. Also noted: dose 5 mg/kg. Conditions: Urine. The gist of the method:
as §3

Series [21] concerns Canis familiaris. The series is described as follows: Oral diuretic activity was evaluated by measuring K+ excretion in dog at 1 mg/kg after ip administration (0-6 hr). The class given is ADME, organism-based, Canis lupus familiaris, Urine. Conditions: in vivo. Also noted: dose 1 mg/kg, route intraperitoneal. The procedure, abridged:
as §1

Series [22] concerns Rattus norvegicus. The series is described as follows: Maximum fall in mean arterial blood pressure was measured in SH rats when compound was administered at 7.5 mg/kg perorally. The settings on record: route oral. The series is classed as functional.
Series [23] concerns Rattus norvegicus. The series is described as follows: Oral diuretic activity was evaluated by measuring Na+ excretion in Rat at 81 mg/kg […] (0-5 hr). The class given is ADME, organism-based, Urine. Also noted: dose 81 mg/kg. The settings on record: in vivo.
Series [24] deals with Rattus norvegicus. The series is described as follows: Oral diuretic activity was evaluated by measuring K+ excretion in Rat at 27 mg/kg […] (0-5 hr). The series is classed as ADME, organism-based, Urine. Set-up: dose 27 mg/kg. The gist of the method:
as §2

Regarding `NS(=O)(=O)c1cc(C(=O)O)c(NCc2ccco2)cc1Cl` [FUROSEMIDE], the values for the MAP in series [1], in series [18] and in series [22] were 12 mmHg, 12 mmHg and 10 mmHg, respectively. Also, the Diuretic activity was determined as 35 in [2]; 7.3 in series [3]; 0.14 in series [4]; 43.8 in [5]; 3.7 in series [6]; 0.22 in series [7]. The Diuretic activity in series [8] is given as 2.4; in series [9] it was 37; in [10], 2.13; in series [11], 8.4; in series [12] it was 2.9; in [13], 0.07. The Diuretic activity amounted to 0.77 in [14]; 11.4 in series [15]; 1.4 in series [16]; 250 in [17]; 28.2 in series [19]; 0.5 in series [20]. Further, the Diuretic activity in series [21] is listed as 4.1; in series [23], 2.44; in series [24] it was 0.55.
